Data: ChEMBL document CHEMBL1140068, “Computer based design, synthesis and biological evaluation of novel indole derivatives as HCV NS3-4A serine protease inhibitors” (Bioorg Med Chem, 2008)
Converted amounts (≈) assume the structure as drawn.

Experiments:
Hepacivirus hominis [1] = test: Inhibition of HCV NS3 protease at 10 ug/ml
How it was run: (§1)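 Competitive displacement binding assay against HCV NS3-4A protease using the fluorogenic peptide substrate Ac-Asp-Glu-Asp(EDANS)-Glu-Glu-Abu-ψ. Fluorescence intensity was read, and percent inhibition was calculated from it.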

[2] = Inhibition of HCV NS3 protease; parameters: species or system Hepacivirus hominis; how it was run: as §1
Hepacivirus hominis [3] = test: Inhibition of HCV NS3 protease at 100 ug/ml; how it was run: as §1
Hepacivirus hominis [4] = test: Inhibition of HCV NS3 protease at 50 ug/ml; how it was run: as §1

inhibition (Hepacivirus hominis [1]) [%]	IC50 [2] [µg/mL]	inhibition (Hepacivirus hominis [3]) [%]	inhibition (Hepacivirus hominis [4]) [%]	Compound
19.1	39.2 (≈ 62.1 µM)	82.9	54	O=C(CCC(=O)N[C@@H](Cc1ccc(O)cc1)C(=O)O)CC(c1ccc(C(F)(F)F)cc1)c1c[nH]c2ccc(Br)cc12 (stereo partly specified)
43.7	15	85.7	84.4	COc1ccc(C(CC(=O)CCC(=O)N[C@@H](Cc2ccccc2)C(=O)O)c2c[nH]c3ccc(OC)cc23)cc1 (mixture of isomers)
35.2	39	84.3	57.1	COc1ccc2[nH]cc(C(CC(=O)CCC(=O)N[C@@H](Cc3ccc(O)cc3)C(=O)O)c3ccc(C(F)(F)F)cc3)c2c1 (mixture of isomers)
	44.1	72.6	54.8	COc1ccc(C(CC(=O)CCC(=O)N[C@@H](Cc2c[nH]c3ccccc23)C(=O)O)c2c[nH]c3ccc(Br)cc23)cc1 (mixture of isomers)

More lines, now with the values behind:

Compound	inhibition (Hepacivirus hominis [1]) [%]	IC50 [2] [µg/mL]	inhibition (Hepacivirus hominis [3]) [%]	inhibition (Hepacivirus hominis [4]) [%]
COc1ccc([C@@H](CC(=O)CCC(=O)N[C@@H](Cc2ccccc2)C(=O)O)c2c[nH]c3ccc(OC)cc23)cc1		36.5 (≈ 69 µM)		
COc1ccc2[nH]cc(C(CC(=O)CCC(=O)N[C@@H](Cc3c[nH]c4ccccc34)C(=O)O)c3ccc(C(F)(F)F)cc3)c2c1 (mixture of isomers)		47.9	76.9	51.2
COc1ccc(C(CC(=O)CCC(=O)N[C@@H](Cc2c[nH]c3ccccc23)C(=O)O)c2c[nH]c3ccc(OC)cc23)cc1 (mixture of isomers)		44.8	67.4	54.4
COc1ccc(C(CC(=O)CCC(=O)N[C@@H](Cc2ccc(O)cc2)C(=O)O)c2c[nH]c3ccc(OC)cc23)cc1 (mixture of isomers)	29.6	27.2	78.8	69.9
COc1ccc2[nH]cc(C(CC(=O)CCC(=O)N[C@@H](Cc3ccccc3)C(=O)O)c3ccc(C(F)(F)F)cc3)c2c1 (mixture of isomers)	48.5	13	84.9	67.2
COc1ccc2[nH]cc(C(CC(=O)CCC(=O)N[C@@H](Cc3c[nH]cn3)C(=O)O)c3ccc(C(F)(F)F)cc3)c2c1 (mixture of isomers)	23.5	30.5	77.6	62.5
COc1ccc(C(CC(=O)CCC(=O)N[C@@H](Cc2ccc(O)cc2)C(=O)O)c2c[nH]c3ccc(Br)cc23)cc1 (mixture of isomers)		63.3	68.7	41.5
COc1ccc(C(CC(=O)CCC(=O)N[C@@H](Cc2c[nH]cn2)C(=O)O)c2c[nH]c3ccc(OC)cc23)cc1 (mixture of isomers)	22.4	31	75.7	59.2
